From ChEMBL document CHEMBL4184142, “A Naturally Occurring Isoform-Specific Probe for Highly Selective and Sensitive Detection of Human Cytochrome P450 3A5” (J Med Chem, 2017)
Each block holds one molecule with its values, some of them ahead of it.

Experiments:
[1] = molecular target: T1, Cytochrome P450 3A4 (Homo sapiens, UniProt P08684); experiment: Substrate activity at CYP3A4 (unknown origin) assessed as enzyme-mediated compound turnover assessed per pmol protein at 10 uM; type: ADME
[2] = molecular target: T2, Cytochrome P450 3A5 (Homo sapiens, UniProt P20815); experiment: Substrate activity at CYP3A5 (unknown origin) assessed as enzyme-mediated compound turnover assessed per pmol protein at 10 uM; type: ADME
[3] = Substrate activity at CYP450 in human liver microsomes with NADPH-generating system assessed as CYP-mediated benzoic acid (6R,7S)-2,6,10-trihydroxy-1,3,11,12-tetramethoxy-6,7-dimethyl-5,6,7,8-tetrahydro-dibenzo[a,c]cycloocten-5-yl ester formation at 5 uM after 25 mins in presence of CYP inhibitor ABT; type: ADME
Outline: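 Substrate at 5 μM in pooled HLM (0.2 mg protein/mL) with NADPH-generating system in 100 mM phosphate pH 7.4, 37 °C, with or without inhibitor: ketoconazole 1 μM for CYP3A. CYP3cide 1 μM and ABT 500 μM were preincubated with NADPH-generating system at 37 °C for 25 min. Metabolite quantified by UFLC-DAD. Three experiments in duplicate.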

[4] = Intrinsic clearance in human liver microsomes assessed per mg liver microsome; type: ADME
Outline: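 HLM at 0.4 mg/mL, 20 min at 37 °C, in 100 mM potassium phosphate pH 7.4 with NADPH-generating system (1 mM NADP+, 10 mM glucose-6-phosphate, 1 unit/mL G6PDH, 4 mM MgCl2). Substrate at 2–200 μM, 1% methanol. Km and Vmax from nonlinear regression. CLint = Vmax/Km. Three experiments in duplicate, mean ± SD.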

[5] = molecular target: T2, Cytochrome P450 3A5; experiment: Substrate activity at recombinant human CYP3A5 expressed in bactosomes assessed as intrinsic clearance by measuring ratio of Vmax/Km for 2-O-demethylation assessed per pmol protein; type: ADME; conditions: recombinant enzyme
Outline: (§1)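 Bactosome rhCYP3A4 (40 nM, 20 min) or rhCYP3A5 (20 nM, 5 min) incubated at 37 °C with substrate at 2–200 μM in 100 mM potassium phosphate pH 7.4 with NADPH-generating system, 1% methanol. Stopped with ice-cold methanol, demethylated metabolite quantified by UFLC-DAD. Km and Vmax from nonlinear regression; CLint = Vmax/Km. Three experiments in duplicate.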

[6] = molecular target: T1, Cytochrome P450 3A4; experiment: Substrate activity at recombinant human CYP3A4 expressed in bactosomes assessed as intrinsic clearance by measuring ratio of Vmax/Km for 2-O-demethylation assessed per pmol protein; type: ADME; conditions: recombinant enzyme; outline: as §1
[7] = molecular target: Cytochrome P450 3A5 (Homo sapiens, UniProt P20815, F210L); experiment: (§2) Substrate activity at full length CYP3A5 F210L mutant (unknown origin) expressed in […] assessed as enzyme-mediated benzoic acid (6R,7S)-2,6,10-trihydroxy-1,3,11,12-tetramethoxy-6,7-dimethyl-5,6,7,8-tetrahydro-dibenzo[a,c]cycloocten-5-yl ester formation after 60 mins in presence of NADPH by UFLC-DAD analysis relative to wild type CYP3A5; type: ADME, cell-based; conditions: s9, 1 h
Outline: (§3)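 Full-length CYP3A4/CYP3A5 cDNA mutants transfected into COS-7 cells (4 μg plasmid per well). After 24 h, cells were sonicated and S9 fractions prepared (9000g supernatant). Incubation: 5 mg/mL S9 and 50 μM substrate in 100 mM potassium phosphate pH 7.4 with NADPH-generating system, 37 °C, 60 min. Stopped with methanol, metabolite quantified by UFLC-DAD.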

[8] = molecular target: Cytochrome P450 3A4 (Homo sapiens, UniProt P08684, L210F); experiment: as §2, with “CYP3A4 L210F” for “CYP3A5 F210L”, “analysis” for “analysis relative to”, “CYP3A4” for “CYP3A5”; type: cell-based; conditions: 1 h; outline: as §3
[9] = tested on: HepG2; experiment: Cytotoxicity against human HepG2 cells at 300 uM by CCK-8 assay; type: cell-based; conditions: hepg2, 300 µM
Outline: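 HepG2 viability after exposure measured with CCK-8 kit. Cells grown in complete DMEM with 10% FCS.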

[10] = molecular target: T2, Cytochrome P450 3A5; experiment: Substrate activity at CYP3A5 in human Caco2 cell s9 fractions assessed as enzyme-mediated benzoic acid (6R,7S)-2,6,10-trihydroxy-1,3,11,12-tetramethoxy-6,7-dimethyl-5,6,7,8-tetrahydro-dibenzo[a,c]cycloocten-5-yl ester formation at 50 uM after 60 mins by LC-MS/MS analysis; type: ADME, S9 Fraction; conditions: s9, 1 h
Outline: (§4)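 HepG2 or Caco-2 cells grown to 90% confluence in 75 cm2 flasks, trypsinized, sonicated in ice-cold PBS. S9 taken as the 9000g 20-min supernatant, protein by BCA. Incubated with 50 μM substrate and NADPH-generating system, pH 7.4 phosphate, 37 °C for 60 min. Stopped with ice-cold methanol, then centrifuged.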

[11] = molecular target: T2, Cytochrome P450 3A5; experiment: Substrate activity at CYP3A5 in human HepG2 cell s9 fractions assessed as enzyme-mediated benzoic acid (6R,7S)-2,6,10-trihydroxy-1,3,11,12-tetramethoxy-6,7-dimethyl-5,6,7,8-tetrahydro-dibenzo[a,c]cycloocten-5-yl ester formation at 50 uM after 60 mins by LC-MS/MS analysis; type: ADME, S9 Fraction; conditions: s9, 1 h; outline: as §4
[12] = Drug metabolism in human liver microsomes assessed as Vmax for 2-O-demethylation; type: ADME, microsome
Outline: (§5)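 Pooled HLM at 0.4 mg/mL incubated 20 min at 37 °C with substrate at 2, 5, 10, 20, 50, 100, 200 μM. Buffer was 100 mM potassium phosphate pH 7.4 with an NADPH-generating system, methanol 1% (v/v) final, 3 min preincubation. Reaction stopped with ice-cold methanol; 2-O-demethylated metabolite read by UFLC-DAD. Apparent Km and Vmax from nonlinear regression; three experiments in duplicate.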

[13] = Drug metabolism in human liver microsomes assessed as Km for 2-O-demethylation; type: ADME, microsome; outline: as §5
[14] = Drug metabolism in S9 fractions (unknown origin) assessed as benzoic acid (6R,7S)-2,6,10-trihydroxy-1,3,11,12-tetramethoxy-6,7-dimethyl-5,6,7,8-tetrahydro-dibenzo[a,c]cycloocten-5-yl ester formation in presence of UDP-glucuronic acid by UFLC-DAD analysis; type: ADME, subcellular, S9 fraction
[15] = Drug metabolism in s9 fractions (unknown origin) assessed as benzoic acid (6R,7S)-2,6,10-trihydroxy-1,3,11,12-tetramethoxy-6,7-dimethyl-5,6,7,8-tetrahydro-dibenzo[a,c]cycloocten-5-yl ester formation in presence of 3'-phosphoadenosine-5'-phosphosulfate by UFLC-DAD analysis; type: ADME, subcellular, S9 fraction
[16] = Drug metabolism in s9 fractions (unknown origin) assessed as benzoic acid (6R,7S)-2,6,10-trihydroxy-1,3,11,12-tetramethoxy-6,7-dimethyl-5,6,7,8-tetrahydro-dibenzo[a,c]cycloocten-5-yl ester formation in presence of S-adenosyl-L-methionine by UFLC-DAD analysis; type: ADME, subcellular, S9 fraction
[17] = molecular target: T2, Cytochrome P450 3A5; experiment: Substrate activity at CYP3A5 in human liver microsomes assessed as enzyme-mediated benzoic acid (6R,7S)-2,6,10-trihydroxy-1,3,11,12-tetramethoxy-6,7-dimethyl-5,6,7,8-tetrahydro-dibenzo[a,c]cycloocten-5-yl ester formation at 5 uM by LC-MS/MS analysis; type: ADME
[18] = substrate: COc1cc2c(c(OC)c1OC)-c1c(cc(O)c(OC)c1OC)C[C@H](C)[C@](C)(O)[C@H]2OC(=O)c1ccccc1; experiment: Substrate activity at recombinant human CYP3A5 expressed in bactosomes assessed as Km for 2-O-demethylation after 5 mins by Eadie-Hofstee plot method; type: ADME
Outline: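 Bactosome rhCYP3A5 (20 nM, coexpressed with human NADPH-P450 reductase) incubated 5 min at 37 °C with substrate 2–200 μM in 100 mM potassium phosphate pH 7.4 with NADPH-generating system, final methanol 1%. Reaction stopped with ice-cold methanol. Metabolite measured by UFLC-DAD. Apparent Km from nonlinear regression, plotted as Eadie–Hofstee. Three independent experiments in duplicate, mean ± SD.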

T1 sequence (P08684 whole entry): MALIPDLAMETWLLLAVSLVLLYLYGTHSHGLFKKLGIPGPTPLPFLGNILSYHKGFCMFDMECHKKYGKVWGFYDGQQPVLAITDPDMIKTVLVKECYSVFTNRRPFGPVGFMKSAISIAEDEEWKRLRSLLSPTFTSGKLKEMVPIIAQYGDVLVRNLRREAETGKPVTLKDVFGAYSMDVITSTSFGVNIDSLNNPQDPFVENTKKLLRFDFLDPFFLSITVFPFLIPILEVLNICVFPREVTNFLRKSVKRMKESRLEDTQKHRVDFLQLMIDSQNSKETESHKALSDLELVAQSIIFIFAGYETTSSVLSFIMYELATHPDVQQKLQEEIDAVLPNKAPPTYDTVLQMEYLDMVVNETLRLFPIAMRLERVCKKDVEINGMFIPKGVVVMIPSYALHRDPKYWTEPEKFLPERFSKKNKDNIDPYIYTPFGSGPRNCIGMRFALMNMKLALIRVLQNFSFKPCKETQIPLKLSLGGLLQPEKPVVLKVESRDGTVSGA
Cytochrome P450 3A4 (Homo sapiens, UniProt P08684, L210F), sequence (P08684 2-503 L210F limits assumed): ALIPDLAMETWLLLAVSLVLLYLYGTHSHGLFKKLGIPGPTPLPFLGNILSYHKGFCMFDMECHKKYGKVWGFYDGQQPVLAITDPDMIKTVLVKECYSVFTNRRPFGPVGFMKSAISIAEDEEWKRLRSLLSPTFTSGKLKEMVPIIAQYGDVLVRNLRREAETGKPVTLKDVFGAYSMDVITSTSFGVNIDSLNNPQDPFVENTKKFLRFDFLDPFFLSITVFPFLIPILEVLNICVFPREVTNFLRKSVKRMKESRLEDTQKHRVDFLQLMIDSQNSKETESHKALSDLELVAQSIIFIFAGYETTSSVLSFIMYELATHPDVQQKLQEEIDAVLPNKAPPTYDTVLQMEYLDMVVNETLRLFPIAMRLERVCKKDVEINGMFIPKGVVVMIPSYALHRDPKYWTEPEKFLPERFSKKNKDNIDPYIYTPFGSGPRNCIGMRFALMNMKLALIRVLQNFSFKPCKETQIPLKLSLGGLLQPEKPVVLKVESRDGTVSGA
Cytochrome P450 3A5 (Homo sapiens, UniProt P20815, F210L), sequence (P20815 whole entry F210L): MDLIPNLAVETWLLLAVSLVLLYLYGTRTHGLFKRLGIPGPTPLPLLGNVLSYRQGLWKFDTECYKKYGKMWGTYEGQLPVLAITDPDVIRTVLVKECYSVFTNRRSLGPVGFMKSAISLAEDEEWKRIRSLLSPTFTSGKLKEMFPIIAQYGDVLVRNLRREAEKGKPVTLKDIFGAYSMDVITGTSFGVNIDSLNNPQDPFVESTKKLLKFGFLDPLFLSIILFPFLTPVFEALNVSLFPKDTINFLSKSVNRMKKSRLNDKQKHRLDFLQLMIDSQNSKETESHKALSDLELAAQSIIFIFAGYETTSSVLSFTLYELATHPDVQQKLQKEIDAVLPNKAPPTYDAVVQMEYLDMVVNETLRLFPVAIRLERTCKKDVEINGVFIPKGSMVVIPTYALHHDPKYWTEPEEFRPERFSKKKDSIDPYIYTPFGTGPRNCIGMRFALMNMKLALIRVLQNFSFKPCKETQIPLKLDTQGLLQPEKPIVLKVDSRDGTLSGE

Drug metabolism [1]: Metabolite_Notdetected
Drug metabolism [2]: Metabolite_Notdetected
Molecule: COc1c2c(cc3c1-c1c(cc4c(c1OC)OCO4)C[C@H](C)[C@H](C)C3)OCO2 [SCHISANDRIN C]

Drug metabolism [1]: 4 to 9 pmol/min
Drug metabolism [2]: 1 to 3 pmol/min
Molecule: COc1cc2c(c(OC)c1OC)-c1c(cc3c(c1OC)OCO3)C(OC(=O)c1ccccc1)[C@](C)(O)[C@@H](C)C2 (stereo partly specified)

Drug metabolism [1]: 1 to 3 pmol/min
Drug metabolism [2]: >= 30 pmol/min
Drug metabolism [3]: Metabolite_Notdetected
microsomal CLint [4]: 50.2 µL/min/mg
Ratio [5]: 10.7 µL/min/pmol
Ratio [6]: 0.46 µL/min/pmol
fold change (FC) [7]: 2.1
fold change (FC) [8]: 2.6
Drug metabolism [10]: Metabolite_Detected
Drug metabolism [11]: Metabolite_Detected
Vmax [12]: 248.5 pmol/min/mg
Km [13]: 4.95 µM
Drug metabolism [14]: Metabolite_Notdetected
Drug metabolism [15]: Metabolite_Notdetected
Drug metabolism [16]: Metabolite_Notdetected
Drug metabolism [17]: 23.2 to 159 pmol/min/mg
Molecule: COc1cc2c(c(OC)c1OC)-c1c(cc(O)c(OC)c1OC)C[C@H](C)[C@](C)(O)[C@H]2OC(=O)c1ccccc1
Activity [9]: Non-Toxic

Drug metabolism [1]: Metabolite_Notdetected
Drug metabolism [2]: Metabolite_Notdetected
Molecule: COc1cc2c(c(OC)c1OC)-c1c(cc3c(c1OC)OCO3)C[C@H](C)[C@H](C)C2 [WUWEIZISU B]

Drug metabolism [1]: 16 to 29 pmol/min
Drug metabolism [2]: 10 to 15 pmol/min
Molecule: COc1cc2c(c(OC)c1OC)-c1c(cc(OC)c(OC)c1OC)C[C@H](C)[C@H](C)C2 [SCHISANDRIN A]

Drug metabolism [1]: Metabolite_Notdetected
Drug metabolism [2]: Metabolite_Notdetected
Molecule: COc1cc2c(c(OC)c1OC)-c1c(cc3c(c1OC)OCO3)C[C@H](C)[C@@](C)(O)C2OC(=O)c1ccccc1 (stereo partly specified)

Drug metabolism [1]: Metabolite_Notdetected
Drug metabolism [2]: Metabolite_Notdetected
Molecule: C/C=C(/C)C(=O)OC1c2cc(OC)c(OC)c(OC)c2-c2c(cc3c(c2OC)OCO3)C[C@H](C)[C@@]1(C)O (stereo partly specified)

Drug metabolism [1]: 10 to 15 pmol/min
Drug metabolism [2]: 1 to 3 pmol/min
Molecule: COc1cc2c(c(OC)c1OC)-c1c(cc3c(c1OC)OCO3)C[C@H](C)[C@@](C)(O)C2 [BESIGOMSIN]

Drug metabolism [1]: 4 to 9 pmol/min
Drug metabolism [2]: 1 to 3 pmol/min
Molecule: COc1c(O)cc2c(c1OC)-c1c(cc(O)c(OC)c1OC)C(O)[C@@H](C)[C@@H](C)C2 (stereo partly specified)

Drug metabolism [1]: >= 30 pmol/min
Drug metabolism [2]: 1 to 3 pmol/min
Molecule: COc1cc2c(c(OC)c1OC)-c1c(cc(OC)c(OC)c1OC)C[C@](C)(O)[C@@H](C)C2 [SCHIZANDRIN]

Drug metabolism [1]: 10 to 15 pmol/min
Drug metabolism [2]: 4 to 9 pmol/min
Molecule: COc1cc2c(c(O)c1OC)-c1c(cc(OC)c(OC)c1OC)C[C@H](C)[C@H](C)C2

Drug metabolism [1]: 4 to 9 pmol/min
Drug metabolism [2]: 1 to 3 pmol/min
Molecule: COc1cc2c(c(OC)c1OC)-c1c(cc3c(c1OC)OCO3)C[C@H](C)[C@@](C)(O)C2O (stereo partly specified)

B1: Cytochrome P450 3A5 (Homo sapiens) (protein)
chain: MDLIPNLAVETWLLLAVSLVLLYLYGTRTHGLFKRLGIPGPTPLPLLGNVLSYRQGLWKFDTECYKKYGKMWGTYEGQLPVLAITDPDVIRTVLVKECYSVFTNRRSLGPVGFMKSAISLAEDEEWKRIRSLLSPTFTSGKLKEMFPIIAQYGDVLVRNLRREAEKGKPVTLKDIFGAYSMDVITGTSFGVNIDSLNNPQDPFVESTKKFLKFGFLDPLFLSIILFPFLTPVFEALNVSLFPKDTINFLSKSVNRMKKSRLNDKQKHRLDFLQLMIDSQNSKETESHKALSDLELAAQSIIFIFAGYETTSSVLSFTLYELATHPDVQQKLQKEIDAVLPNKAPPTYDAVVQMEYLDMVVNETLRLFPVAIRLERTCKKDVEINGVFIPKGSMVVIPTYALHHDPKYWTEPEEFRPERFSKKKDSIDPYIYTPFGTGPRNCIGMRFALMNMKLALIRVLQNFSFKPCKETQIPLKLDTQGLLQPEKPIVLKVDSRDGTLSGE
Km [18]: 5.9 µM
Vmax [18]: 6.34e-05 µmol/min
